Data set [1] deals with T1, Broad substrate specificity ATP-binding cassette transporter ABCG2 (Homo sapiens, UniProt Q9UNQ0).
T1 sequence (Q9UNQ0 whole entry): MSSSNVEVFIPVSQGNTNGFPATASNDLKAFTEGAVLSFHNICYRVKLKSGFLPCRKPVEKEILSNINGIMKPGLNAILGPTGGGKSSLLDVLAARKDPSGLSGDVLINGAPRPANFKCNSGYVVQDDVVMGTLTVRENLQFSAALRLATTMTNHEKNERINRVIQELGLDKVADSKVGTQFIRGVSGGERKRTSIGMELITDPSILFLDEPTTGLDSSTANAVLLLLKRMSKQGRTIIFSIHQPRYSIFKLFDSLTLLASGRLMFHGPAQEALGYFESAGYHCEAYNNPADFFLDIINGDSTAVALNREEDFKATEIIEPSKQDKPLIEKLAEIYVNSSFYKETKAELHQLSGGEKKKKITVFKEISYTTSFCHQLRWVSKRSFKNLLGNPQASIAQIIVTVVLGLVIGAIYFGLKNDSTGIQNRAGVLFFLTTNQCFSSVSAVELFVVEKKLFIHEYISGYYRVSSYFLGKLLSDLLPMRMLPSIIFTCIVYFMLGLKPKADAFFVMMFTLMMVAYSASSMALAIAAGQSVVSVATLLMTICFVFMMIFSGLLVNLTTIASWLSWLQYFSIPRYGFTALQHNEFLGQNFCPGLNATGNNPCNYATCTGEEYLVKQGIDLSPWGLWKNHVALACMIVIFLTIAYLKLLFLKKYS
In words: Observed permeability in MDCK2 cells expressing human ABCG2 assessed as ABCG2-mediated apical to basolateral transport at 3 uM after 0.5 to 1 hrs by HPLC method. It is filed as ADME, cell-based. Conditions: mdck-ii. The method in brief:
(§1)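 Mock (empty pcDNA3.1) or rat Abcg2/human ABCG2-transfected MDCKII, G418-selected, seeded on 3.0-μm Transwell filters at 1.0×10^6 cells/well, grown 4 days to TEER >200 Ω·cm². Single isomer loaded apical or basolateral in serum-free Opti-MEM I with 0.2 μCi/ml [3H]mannitol, 37°C 5% CO2. Receiver sampled at 0.5 and 1 h. Quantified by HPLC-UV 290 nm. Permeability = initial rate/(area × donor concentration). Efflux ratio = B→A rate / A→B rate. n = 3, mean ± S.D.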

The target of data set [2] is T1, Broad substrate specificity ATP-binding cassette transporter ABCG2. Nature of the data set: Observed permeability in MDCK2 cells expressing human ABCG2 assessed as ABCG2-mediated apical to basolateral transport at 30 uM after 0.5 to 1 hrs by HPLC method. It is filed as ADME, cell-based. Conditions: mdck-ii. The method in brief: as §1
The target is the same in data set [3]. Nature of the data set: Observed permeability in MDCK2 cells expressing human ABCG2 assessed as ABCG2-mediated apical to basolateral transport at 200 uM after 0.5 to 1 hrs by HPLC method. The settings on record: mdck-ii. It is filed as ADME, cell-based. The method in brief: as §1
Data set [4] has the same target. In words: Observed permeability in MDCK2 cells expressing human ABCG2 assessed as ABCG2-mediated basolateral to apical transport at 3 uM after 0.5 to 1 hrs by HPLC method. In kind it is ADME, cell-based. The settings on record: mdck-ii. In a few lines:
as §1

Data set [5] has the same target. Nature of the data set: Observed permeability in MDCK2 cells expressing human ABCG2 assessed as ABCG2-mediated basolateral to apical transport at 50 uM after 0.5 to 1 hrs by HPLC method. Conditions: mdck-ii. It is filed as ADME, cell-based. The method in brief: as §1
For data set [6], the target named is T2, ABCG2 (Homo sapiens, UniProt Q9UNQ0).
T2 sequence (Q9UNQ0 whole entry): T1 sequence (Q9UNQ0 whole entry)
In words: Asymmetry efflux ratio in MDCK2 cells expressing human ABCG2 assessed as ABCG2-mediated drug transport ratio at 3 uM after 0.5 to 1 hrs by HPLC method. It is filed as ADME, cell-based. In a few lines: as §1

The target in data set [7] is T3, Broad substrate specificity ATP-binding cassette transporter ABCG2 (Rattus norvegicus, UniProt Q80W57).
T3 sequence (Q80W57 whole entry): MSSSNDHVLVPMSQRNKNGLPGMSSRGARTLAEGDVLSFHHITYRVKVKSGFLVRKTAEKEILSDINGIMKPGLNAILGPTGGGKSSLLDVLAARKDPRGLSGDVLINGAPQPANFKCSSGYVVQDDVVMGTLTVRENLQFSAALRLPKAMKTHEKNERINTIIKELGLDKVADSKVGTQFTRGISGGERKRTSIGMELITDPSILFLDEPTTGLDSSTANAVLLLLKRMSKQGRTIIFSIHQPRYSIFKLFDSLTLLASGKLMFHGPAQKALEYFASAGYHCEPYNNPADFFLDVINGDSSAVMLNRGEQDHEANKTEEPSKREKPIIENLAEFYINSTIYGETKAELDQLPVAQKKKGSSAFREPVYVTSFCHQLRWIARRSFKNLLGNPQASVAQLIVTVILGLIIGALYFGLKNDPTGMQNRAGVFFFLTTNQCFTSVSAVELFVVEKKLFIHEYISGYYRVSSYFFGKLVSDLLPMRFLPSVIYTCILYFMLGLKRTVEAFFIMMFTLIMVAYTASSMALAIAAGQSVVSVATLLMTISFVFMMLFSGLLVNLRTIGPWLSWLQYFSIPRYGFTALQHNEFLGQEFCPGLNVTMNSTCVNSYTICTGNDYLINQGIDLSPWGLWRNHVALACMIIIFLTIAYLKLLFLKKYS
Nature of the data set: Observed permeability in MDCK2 cells expressing rat ABCG2 assessed as ABCG2-mediated basolateral to apical transport at 10 uM after 0.5 to 1 hrs by HPLC method. In kind it is ADME, cell-based. Conditions: mdck-ii. The method in brief: as §1

In data set [8] the target is T3, Broad substrate specificity ATP-binding cassette transporter ABCG2. Nature of the data set: Observed permeability in MDCK2 cells expressing rat ABCG2 assessed as ABCG2-mediated basolateral to apical transport at 50 uM after 0.5 to 1 hrs by HPLC method. In kind it is ADME, cell-based. The settings on record: mdck-ii. The method in brief: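 rAbcg2-transfected MDCKII monolayers seeded at 1.0×10^6 cells/well on 3.0-μm filters, grown 4 days to TEER >200 Ω·cm². Serum-free Opti-MEM I on both sides. Individual PAN isomer plus 0.2 μCi/ml [3H]mannitol loaded basolaterally, 37°C, 5% CO2. Receiver sampled at 0.5 and 1 h, PAN quantified by HPLC-UV 290 nm. P_obs = initial transfer rate/(area × initial donor concentration). Mean ± S.D., n = 3.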

For data set [9] the target is unchanged. Nature of the data set: Observed permeability in MDCK2 cells expressing rat ABCG2 assessed as ABCG2-mediated basolateral to apical transport at 200 uM after 0.5 to 1 hrs by HPLC method. It is filed as ADME, cell-based. The settings on record: mdck-ii. The method in brief: as §1
Data set [10] addresses T4, ABCG2 (Rattus norvegicus, UniProt Q80W57).
T4 sequence (Q80W57 whole entry): T3 sequence (Q80W57 whole entry)
Nature of the data set: Asymmetry efflux ratio in MDCK2 cells expressing rat ABCG2 assessed as ABCG2-mediated drug transport ratio at 10 uM after 0.5 to 1 hrs by HPLC method. In kind it is ADME, cell-based. In a few lines:
as §1

Data set [11] in a line: Observed permeability in MDCK2 cells assessed as apical to basolateral transport at 3 to 200 uM after 0.5 to 1 hrs by HPLC method. Conditions: dog, mdck-ii. In kind it is ADME, cell-based, Canis lupus familiaris. In a few lines: as §1
A short description of data set [12]: Observed permeability in MDCK2 cells assessed as basolateral to apical transport at 30 uM after 0.5 to 1 hrs by HPLC method. It is filed as ADME, cell-based, Canis lupus familiaris. Conditions: dog, mdck-ii. The method in brief:
as §1

Data set [13] is described as follows: Asymmetry efflux ratio in MDCK2 cells assessed as drug transport ratio at 3 uM after 0.5 to 1 hrs by HPLC method. In kind it is ADME, cell-based, Canis lupus familiaris, MDCK-II. Conditions: dog, MDCK. In a few lines:
as §1

The nature of data set [14]: Asymmetry efflux ratio in MDCK2 cells assessed as drug transport ratio at 10 uM after 0.5 to 1 hrs by HPLC method. The settings on record: dog, MDCK. It is filed as ADME, cell-based, Canis lupus familiaris, MDCK-II. The method in brief:
as §1

A short description of data set [15]: Asymmetry efflux ratio in MDCK2 cells assessed as drug transport ratio at 50 uM after 0.5 to 1 hrs by HPLC method. In kind it is ADME, cell-based, Canis lupus familiaris, MDCK-II. The settings on record: dog, MDCK. The method in brief: as §1
Data set [16] can be described thus: Asymmetry efflux ratio in MDCK2 cells assessed as drug transport ratio at 3 to 200 uM after 0.5 to 1 hrs by HPLC method. Conditions: dog, MDCK. It is filed as ADME, cell-based, Canis lupus familiaris, MDCK-II. In a few lines:
as §1

Each structure is given as a SMILES string.

A word on the efflux ratio: it is the permeability from basolateral to apical divided by that in the opposite direction, in the common usage. As for `COc1ccnc(C[S@@+]([O-])c2nc3cc(OC(F)F)ccc3[nH]2)c1OC`, the Papp was 30 uL/hr/cm2 in data set [1]; 43.6 uL/hr/cm2 in data set [2]; 126 uL/hr/cm2 in [3]; 258 uL/hr/cm2 in [4]; 195 uL/hr/cm2 in data set [5]; 229 uL/hr/cm2 in data set [7]. Also, the Papp in data set [8] was found to be 194 uL/hr/cm2; in data set [9] it was 162 uL/hr/cm2; in data set [11] it was 121 uL/hr/cm2; in data set [12], 116 uL/hr/cm2. For the same molecule, the figures for the efflux ratio at 3 µM (at ABCG2 [6]; in [13]) were 8.61 and 1.01, respectively. Also, the efflux ratio at 10 µM was 11 on ABCG2 [10] and 1.07 in [14]. In data set [15], the efflux ratio at 50 µM came to 1.09. In addition, in data set [16], the efflux ratio at up to 200 µM was determined as 1.04.
On to `COc1ccnc(C[S@+]([O-])c2nc3cc(OC(F)F)ccc3[nH]2)c1OC`, for which the Papp in [1] was found to be 16.9 uL/hr/cm2; in [2], 67.6 uL/hr/cm2; in data set [3], 132 uL/hr/cm2; in [4] it was 254 uL/hr/cm2; in data set [5] it was 156 uL/hr/cm2; in data set [7] it was 224 uL/hr/cm2. Further, the Papp came out at 137 uL/hr/cm2 in data set [8], 136 uL/hr/cm2 in data set [9], 121 uL/hr/cm2 in [11] and 123 uL/hr/cm2 in data set [12]. The efflux ratio at 3 µM came to 15 at ABCG2 [6] and 1.01 in data set [13]. Also, the efflux ratio at 10 µM at ABCG2 [10] amounted to 7.44; in [14], 1.06. For the same molecule, in [15], the efflux ratio at 50 µM is 1.04. Also, the efflux ratio at up to 200 µM in data set [16] amounted to 1.04.

The values are drawn from ChEMBL document CHEMBL3525931, “Stereoselective interaction of pantoprazole with ABCG2. II. In vitro flux analysis” (Drug Metab Dispos, 2012).
